Sampled rows, rich in hits. Any-hit rate of the full collection: about 5.5%.
RAM inhibit: blocks the yeast RAM network; S. cerevisiae dse1pr::URA3 reporter, 5-FOA growth OD615, 2 d; analog-sensitive cbk1-as2 kinase mutant strain; inhibition, % at 50 µM; hit rate 1.8% among 190,000; AID 868;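 active = inhibition above a set limit, 3 SD over mean compound inhibition, cut at about 8.4% in these data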;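 also: 0% = DMSO-only wells with no growth and 100% = 10 µM 1-NA-PP1 full growth; inhibition rescues growth on 5-FOA so higher OD means more RAM inhibition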
WT yeast gro inh: growth inhibition of WT yeast, mitochondrial fusion screen | inhibition, % at 10 µM | mitochondrial fusion phenotypic screen, WT strain | hit rate 2.1% among 190,000; in the data active = inhibition above about 58%; tested in S. cerevisiae
Yeast life ext: extends the lifespan of yeast. S. cerevisiae growth with nicotinamide, OD615; deaD strain in restrictive glucose medium. hit rate 0.68% among 130,000. inhibition of the nicotinamide effect, % at 10 µM;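 active = inhibition above a set limit, placed 3 SD over the median of all compounds, cut at about 26% in these data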;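 also: 0% = nicotinamide-treated wells and 100% = cells grown without nicotinamide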
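Buffer or medium: CSMM-D glucose medium, restrictive; test system: modified budding yeast, DeaD strain; compound: single dose 10 µM compound, 0.25% DMSO; schedule: culture preincubation 4 h, compound exposure 48 h, both 30 °C; detection: optical density (absorbance) at 615 nm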
KCC2 mod: KCC2 (human) Cl- transport modulation. KCC2 cells, thallium flux FluoZin-2 fluorescence. B-score of Tl+ flux slope (higher = more flux/activation; lower = inhibition) at 10 µM. hit rate 2.2% among 190,000. AID 1456;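 active = thallium flux slope and its plate-corrected score both differing from the plate sample mean at a set confidence after two filtering rounds, in either direction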;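 also: slope of fluorescence scaled to starting intensity during 10 to 20 s after thallium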
BB579 growth dn: chemicals that inhibit yeast BB579 growth in restrictive medium (lifespan-shortening candidates); hit rate 0.51% among 140,000; S. cerevisiae BB579 growth, OD615, 48 h; inhibition, % at 10 µM;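 active = inhibition above a set limit, 3 SD over the mean compound inhibition, cut at about 44% in these data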
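System: Saccharomyces cerevisiae DeaD strain BB579, replicative lifespan model yeast | Buffer or medium: Restrictive glucose-based CSMM-D medium | Times: 4 h preincubation and 48 h exposure at 30 °C | Detection: OD615 turbidity measurement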
KCC2 secondary: KCC2 (human) modulation, secondary assay | shares compounds with KCC2 mod | HEK293-KCC2, thallium flux, FluoZin2 fluorescence; hits give high values | normalised thallium flux (F/F0 slope) at 10 µM | hit rate 15% among 3,700 | AID 1713;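 active = thallium flux slope above the same plate's solvent-only control mean plus 3 SD; inconclusive = the two replicate wells disagree; inactive = no significant difference from solvent-only control wells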
KCC2 bumet counter: thallium flux persisting under bumetanide in KCC2 cells, counter-screen secondary assay. shares compounds with KCC2 mod. HEK293-KCC2 + bumetanide/ouabain, thallium flux FluoZin2; hits give high values. normalized thallium flux at 10 µM. hit rate 49% among 3,700. AID 1714;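 active = thallium entry rate above the same plate's blocked-transporter control wells by more than 3 SD; inconclusive = the two repeat wells disagree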;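 also: raw slope of fluorescence over initial fluorescence between 10 and 20 s after thallium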
KCC2 sec2: KCC2 (human) modulation, second secondary assay | HEK293-KCC2, thallium flux FluoZin2 fluorescence; actives lie on both sides; F/F0 rise rate, 10–20 s post-thallium | normalized thallium flux at 10 µM | hit rate 23% among 3,700 | shares compounds with KCC2 mod | AID 1715;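 active = thallium flux slope more than 3 SD above or below the plate's solvent-only control mean, mostly below; inconclusive = the two repeat wells disagreed; inactive = no significant shift from solvent-only controls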;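 also: raw slope with 0.1% DMSO as baseline and bumetanide as block control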
HEK counter1: parental HEK flux effect, counter-screen; hit rate 46% among 3,700; AID 1716; HEK293 parental cells, thallium flux FluoZin2, ouabain; baseline-ratio fluorescence slope, 10–20 s after thallium; shares compounds with KCC2 mod; thallium flux rate (normalised fluorescence) at 10 µM;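 active = thallium flux rate significantly above the same plate's solvent-only control wells, beyond their mean plus 3 SD; inconclusive = the two replicate wells gave conflicting results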
KCC2 retest ouab: confirmation of human KCC2 modulators with ouabain | shares compounds with KCC2 mod | HEK293-KCC2, thallium flux FluoZin2 fluorescence; bidirectional: low = inhibitor, high = activator | raw Tl+ flux slope (below DMSO = inhibition, above = activation) at 10 µM | hit rate 48% among 3,700 | AID 1717;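 active = thallium flux slope beyond 3 SD from same-plate DMSO control mean in most replicates, usually higher, sometimes lower; inconclusive = repeat tests gave conflicting results; inactive = no significant difference from controls in most replicates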;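 also: slope of initial-normalized fluorescence between seconds 10 and 20 after thallium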
HEK counter2: parental HEK flux effect, counter-screen 2; shares compounds with KCC2 mod; thallium flux slope at 10 µM; HEK293 parental, thallium flux FluoZin-2 fluorescence slope; hit rate 33% among 3,700;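 active = thallium flux slope above the same plate's solvent-control mean plus 3 SD in both duplicate wells; inconclusive = duplicate wells that disagreed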;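 also: run without ouabain in cells lacking the KCC2 cotransporter; slope of fluorescence scaled to its starting value between 10 and 20 s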
* marks the source's active call; other numbers are inactive results; ? = inconclusive; nt = no result shown.

SMILES	RAM inhibit	WT yeast gro inh	Yeast life ext	KCC2 mod	BB579 growth dn	KCC2 secondary	KCC2 bumet counter	KCC2 sec2	HEK counter1	KCC2 retest ouab	HEK counter2
COc1c(/C=N/Nc2ccc([N+](=O)[O-])cc2[N+](=O)[O-])c(C)nn1-c1ccccc1	3.2	33.3	36.7	0.524	-38.5	nt	nt	nt	nt	nt	nt
O=C1CNC(=S)N1c1nc2ccccc2s1	nt	nt	nt	5.31*	nt	0.00686	0.0104*	0.0314	0.0106*	0.0212	0.0121*
COCCNS(=O)(=O)c1ccc(-c2ccc(Cl)cc2)cc1	1.6	8.2	nt	-2.77*	nt	0.00725	0.00525	0.0258*	0.00796	?	0.0116
CCCCCNc1nc2sc3c(c2c(=O)n1-c1cccc(Cl)c1)CCN(C)C3	nt	nt	nt	0.175	nt	nt	nt	nt	nt	nt	nt
CCc1cccc(C)c1NC(=O)CCCSc1nc2ccccc2s1	8.2	-3.3	8.0	nt	-19.1	nt	nt	nt	nt	nt	nt
COc1ccc(CCN(C)C(=S)NC(=O)c2ccc(F)cc2Cl)cc1OC	1.8	19.1	nt	9.81*	nt	0.0152*	0.036*	0.0275	0.0168*	0.0333*	0.0105*
OCCC1CN(Cc2nc3ccc(F)cc3[nH]2)CCN1C1CCCC1 (stereo not drawn)	nt	nt	nt	0.865	nt	nt	nt	nt	nt	nt	nt
Cc1ccccc1NC(=S)NNc1ncc(C(F)(F)F)cc1Cl	0.5	10.0	-10.0	1.5	-33.0	nt	nt	nt	nt	nt	nt
O=C(Nc1ccccc1)OC1CCS(=O)(=O)C1 (stereo not drawn)	2.9	2.4	3.2	0.502	-17.2	nt	nt	nt	nt	nt	nt
O=C(NCc1n[nH]c(=S)n1-c1ccc(Cl)c(Cl)c1)c1ccc(S(=O)(=O)N2CCOCC2)cc1	-0.7	1.0	nt	0.113	nt	nt	nt	nt	nt	nt	nt
O=C(CN1C(=O)S/C(=C\C=C\c2ccccc2)C1=O)Nc1ccccc1C(=O)O	nt	nt	nt	-5.88*	nt	0.00717	0.00666	?	?	0.0145*	0.01
COc1cccc2c1OCC/C2=N\NC(=O)C(C)Oc1ccc([N+](=O)[O-])cc1 (stereo not drawn)	2.4	-8.4	nt	nt	nt	nt	nt	nt	nt	nt	nt
CCOC(=O)/C(C#N)=C1\C(=O)N(Cc2ccccc2)c2ccccc21	nt	nt	nt	0.784	nt	nt	nt	nt	nt	nt	nt
CO/N=C/c1ccc(Oc2ccc([N+](=O)[O-])cc2[N+](=O)[O-])c(OC)c1	5.3	23.2	11.3	-0.0522	-25.8	nt	nt	nt	nt	nt	nt
CCCCNC(=S)N=Nc1c(O)[nH]c2ccccc12	1.4	14.5	nt	25.1*	nt	?	0.0494*	?	0.035*	0.0401*	0.0246*
COc1ccc(C(=O)c2ccc(OC)cc2O)c(O)c1	2.1	6.9	-7.0	5.76*	-29.5	0.00876	0.00529	0.029	0.00724	0.0264	0.00974
Cc1n[nH]c(C)c1CCC(=O)N/N=C/C=C/c1ccccc1	1.9	-16.7	-1.8	0.273	-38.1	nt	nt	nt	nt	nt	nt
CC(C)n1c(=S)[nH]c2scc(-c3cccs3)c2c1=O	nt	nt	nt	110*	nt	0.0233*	0.0923*	0.0883*	0.09*	0.0926*	0.0847*
O=C(Nc1cccc([N+](=O)[O-])c1)c1ccn[nH]1	0.6	-11.4	nt	1.88	nt	nt	nt	nt	nt	nt	nt
Cc1c(O)c2cccnc2[nH]c1=O	-0.1	-13.8	0.8	1.2	3.0	nt	nt	nt	nt	nt	nt
CC(=O)NCC1CCCN(Cc2cn(-c3ccccc3)nc2-c2ccc3c(c2)OCO3)C1 (stereo not drawn)	0.1	-3.7	nt	-0.37	nt	nt	nt	nt	nt	nt	nt

Screening results (PubChem BioAssay)
